The text below walks through data of ChEMBL document CHEMBL1122735, “Synthesis and activity of novel nitropyrazines for use as hypoxic cell radiosensitizers” (J Med Chem, 1984).

Data set [1] can be described thus: Sensitizer enhancement ratio was reported at 10E-3 mol/dmE-3 concentration. An outline of the steps:
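Asynchronous log-phase V79 379A cells, attached to glass dishes, irradiated at room temperature with 250 kVp X-rays (0.5 mm Cu + 0.8 mm Al filter, 3.26 gray min-1) in the presence of sensitizer, triplicate dishes per point; colonies scored. ER = dose for 10^-2 survival without sensitizer divided by dose with sensitizer, or ratio of final linear survival-curve slopes.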

A short description of data set [2]: Compound was evaluated for the acute cytotoxicity chinese hamster lung fibroblast like cells after 2 hr exposure in nitrogen at 22 degree Centigrade. In kind it is cell-based, Cricetulus griseus. An outline of the steps:
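V79 379A Chinese hamster lung fibroblast-like cells, taken from log-phase suspension culture, allowed to attach to glass dishes in Eagle's MEM + 10% fcs at 37 °C for 2-3 h. Exposed to a range of sensitizer concentrations for 2 h at room temperature (22 °C) under N2 + 5% CO2. Sensitizer then replaced with fresh medium, followed by 7 days at 37 °C in air + 5% CO2 and colony scoring. Value is the concentration giving 75% colony-forming survival.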

Data set [3] in a line: Compound was evaluated for the chronic aerobic cytotoxicity in chinese hamster lung fibroblast like cells after 7 days exposure in air at 37 degree Centigrade. In kind it is cell-based, Cricetulus griseus. The following applies: 168 h. The essentials:
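V79 379A Chinese hamster lung fibroblast-like cells kept in Eagle's MEM with fcs. Cells plated in Petri dishes and held with a range of sensitizer concentrations for 7 days at 37 °C in air plus 5% CO2, then colonies scored. The concentration reducing colony number to 50% was estimated.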

Data set [4] is described as follows: Partition coefficient which was measured in octanol-buffer system at pH 7, 22 degree Centigrade. Type of data set: physicochemical. Conditions: octanol/water. The essentials:
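Partition coefficient taken as C(octanol)/C(pH 7 buffer) at 22 °C.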

SMILES strings stand for the structures.

Consider `O=[N+]([O-])c1nccnc1NCC(O)CO` (stereo not given), for which, in data set [1], the Ratio worked out at 1.71. The same molecule returned an Acute toxicity in data set [2] of 0.7 mM. Also, in data set [3], the Cytotoxicity came out at 27 µM. The Partition coefficient in data set [4] turned out to be 0.32.
On to `COC(=O)c1nc(NCC(O)CO)cnc1[N+](=O)[O-]` (stereo not given), for which, in data set [1], the Ratio came to 1.3. Moreover, the Acute toxicity in data set [2] was greater than 5 mM. The molecule further returned a Cytotoxicity in data set [3] greater than 500 µM. This molecule also gave a Partition coefficient in data set [4] of 0.79.
Consider `CC(=O)Nc1nc(N2CCN(C)CC2)c(Cl)nc1[N+](=O)[O-]`, for which the Ratio in data set [1] came out at 1.5. In addition, in data set [2], the Acute toxicity turned out to be 0.16 mM. Also, the Cytotoxicity in data set [3] is 25 µM. The molecule further came in with a Partition coefficient in data set [4] of 3.18.
As to `Nc1nc(NCCO)c(Cl)nc1[N+](=O)[O-]`, the Ratio in data set [1] turned out to be 1.22. Moreover, in data set [2], the Acute toxicity was greater than 3 mM. Moreover, the Cytotoxicity in data set [3] was 260 µM. This molecule also gave a Partition coefficient in data set [4] of 1.32.
On to `Nc1nc(NCC(O)CO)c(Cl)nc1[N+](=O)[O-]` (stereo not given), for which, in data set [1], the Ratio came out at 1.25. This molecule returned an Acute toxicity in data set [2] greater than 4 mM. In data set [3], this molecule registered a Cytotoxicity of 580 µM. Also, the Partition coefficient in data set [4] is 0.6.
For the molecule `COCC(O)Cn1ccnc1[N+](=O)[O-]` (stereo not given) [MISONIDAZOLE], the Acute toxicity in data set [2] stood at 30 mM. Further, the Cytotoxicity in data set [3] is 1300 µM. The Partition coefficient in data set [4] came out at 0.48.
For the molecule `O=[N+]([O-])c1cnc(NC(CO)C(O)CO)cn1` (stereo not given), the Ratio in data set [1] came out at 1.1. Further, the Acute toxicity in data set [2] is greater than 5 mM. In addition, in data set [3], the Cytotoxicity is 650 µM. The Partition coefficient in data set [4] was found to be 0.13.
On to `CC(=O)Nc1nc(NCC(O)CO)c(Cl)nc1[N+](=O)[O-]` (stereo not given), for which, in data set [1], the Ratio stood at 1.3. The molecule further displayed an Acute toxicity in data set [2] of 4 mM. In addition, in data set [3], the Cytotoxicity was 96 µM. This molecule also had a Partition coefficient in data set [4] of 1.01.
Turning to `CC(=O)Nc1nc(NC(CO)C(O)CO)c(Cl)nc1[N+](=O)[O-]` (stereo not given), in data set [1], the Ratio came out at 1.35. In data set [2], this molecule returned an Acute toxicity greater than 3.3 mM. Moreover, the Cytotoxicity in data set [3] is 400 µM. This molecule returned a Partition coefficient in data set [4] of 0.22.
